From ChEMBL document CHEMBL5154934, “Structure-Guided Design of Potent Spirocyclic Inhibitors of Severe Acute Respiratory Syndrome Coronavirus-2 3C-like Protease” (J Med Chem, 2022)
Calls of active or inactive are those of the source. The rule behind the calls is not given here.

Key:
[1] = system: SARS-CoV-2; experiment: Antiviral activity against N-terminal His6-tagged SARS-CoV-2 3C-like protease […] HEK293T cells measured after 24 hrs by cell based replicon assay; format: functional, organism-based; conditions: Severe acute respiratory syndrome coronavirus 2
[2] = Cytotoxicity against african green monkey Vero E6 cells; format: toxicity, cell-based, Vero C1008; conditions: chlorocebus sabaeus
[3] = Safety index, ratio of CC50 for cytotoxicity against Vero E6 cells to EC50 for antiviral activity against SARS-CoV-2 Wuhan-Hu-1; format: toxicity, cell-based, Vero C1008; conditions: monkey, read-out: Ratio CC50/EC50
[4] = system: SARS-CoV-2; experiment: Antiviral activity against SARS-CoV-2 3C-like measured after 24 hrs; format: functional, organism-based; conditions: Severe acute respiratory syndrome coronavirus 2, 24 h
[5] = Inhibition of MERS-CoV 3C-like protease incubated for 30 mins by FRET enzyme assay; parameters: species or system Middle East respiratory syndrome-related coronavirus
[6] = target: Replicase polyprotein 1ab (Severe acute respiratory syndrome coronavirus 2, UniProt P0DTD1); experiment: Inhibition of N-terminal His6-tagged SARS-CoV2 Wuhan-Hu-1 3C-like protease […] expressed in Escherichia coli BL21 (DE3) cells using FAM-SAVLQ/SG-QXL520 as substrate by FRET enzyme assay
Outline: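 Enzyme was full-length codon-optimized N-terminal His6 protease from pET-28a. It was preincubated with serial inhibitor dilutions, or DMSO, for 1 h at 37°C in 20 mM HEPES pH 8 with 200 mM NaCl, 0.4 mM EDTA, 60% glycerol and 6 mM DTT. FAM-SAVLQ/SG-QXL520 was then added and fluorescence (ex 480/em 520 nm) read after 1 h. Readings were background-subtracted. IC50 came from a variable-slope fit, mean ± SD of ≥3 replicates.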

| Structure (SMILES) | Activity [1] | CC50 [2] [µM] | selectivity ratio [3] | EC50 [4] [nM] | IC50 [5] [nM] | IC50 [6] [nM] |
| --- | --- | --- | --- | --- | --- | --- |
| CC(C)C[C@H](NC(=O)OC1CC2(CCN(C(=O)OC(C)(C)C)CC2)C1)C(=O)N[C@@H](C[C@H]1CCNC1=O)C(=O)C(O)S(=O)(=O)O (stereo partly specified) | Active | > 100 | 1250 | 80 | – | – |
| CC(C)C[C@H](NC(=O)OC1CC2(CCN(C(=O)C(C)C)CC2)C1)C(=O)N[C@@H](C[C@H]1CCNC1=O)C(=O)C(O)S(=O)(=O)O (stereo partly specified) | – | > 100 | – | – | – | – |
| CC(C)C[C@H](NC(=O)OCC1CN(C(=O)OC(C)(C)C)C1)C(=O)N[C@@H](C[C@H]1CCNC1=O)C(=O)C(O)S(=O)(=O)O (stereo partly specified) | Active | > 100 | – | 430 | – | – |
| CC(C)C[C@H](NC(=O)OC1CCC2(C1)CN(C(=O)OC(C)(C)C)C2)C(=O)N[C@H](C=O)C[C@H]1CCNC1=O (stereo partly specified) | – | > 100 | – | – | 1010 | 1250 |
| CC(C)C[C@H](NC(=O)OC1CC2(CCN(C(=O)C(C)C)CC2)C1)C(=O)N[C@H](C=O)C[C@H]1CCNC1=O | – | > 100 | – | – | 650 | 380 |
| CC(C)C[C@H](NC(=O)OCC1CN(C(=O)OC(C)(C)C)C1)C(=O)N[C@H](C=O)C[C@H]1CCNC1=O | Active | > 100 | – | 380 | 490 | 410 |
| CC(C)C[C@H](NC(=O)OC1CC2(CCN(C(=O)OC(C)(C)C)C2)C1)C(=O)N[C@@H](C[C@H]1CCNC1=O)C(=O)C(O)S(=O)(=O)O (stereo partly specified) | – | > 100 | – | – | – | – |
| CC(C)C[C@H](NC(=O)OC1CC2(CCN(C#N)CC2)C1)C(=O)N[C@H](C=O)C[C@H]1CCNC1=O | – | > 100 | – | – | 560 | 320 |
| CC(C)C[C@H](NC(=O)OCC1CN(S(C)(=O)=O)C1)C(=O)N[C@@H](C[C@H]1CCNC1=O)C(=O)C(O)S(=O)(=O)O (stereo partly specified) | – | > 100 | – | – | – | – |
| CC(C)C[C@H](NC(=O)OC1(C)CN(C(=O)OC(C)(C)C)C1)C(=O)N[C@@H](C[C@H]1CCNC1=O)C(=O)C(O)S(=O)(=O)O (stereo partly specified) | – | > 100 | – | – | – | – |
| CC(C)C[C@H](NC(=O)OC1CC2(C1)CN(C(=O)OC(C)(C)C)C2)C(=O)N[C@@H](C[C@H]1CCNC1=O)C(=O)C(O)S(=O)(=O)O (stereo partly specified) | – | > 100 | – | – | – | – |
| CC(C)C[C@H](NC(=O)OC1CC2(C1)CN(C(=O)C(C)C)C2)C(=O)N[C@@H](C[C@H]1CCNC1=O)C(=O)C(O)S(=O)(=O)O (stereo partly specified) | – | > 100 | – | – | – | – |
| [2H]C([2H])(OC(=O)N[C@@H](CC(C)C)C(=O)N[C@@H](C[C@H]1CCNC1=O)C(=O)C(O)S(=O)(=O)[O-])C1CN(C(=O)OC(C)(C)C)C1.[Na+] (stereo partly specified) | – | > 100 | – | – | – | – |
| CC(C)C[C@H](NC(=O)OC1CC2(C1)CN(C(=O)Cc1ccccc1)C2)C(=O)N[C@H](C=O)C[C@H]1CCNC1=O | – | > 100 | – | – | 210 | 260 |
| CC(C)C[C@H](NC(=O)OC1(C)CN(C(=O)OC(C)(C)C)C1)C(=O)N[C@H](C=O)C[C@H]1CCNC1=O | – | > 100 | – | – | 3450 | 3650 |
| CC(C)C[C@H](NC(=O)OC1CC2(CCN(C#N)CC2)C1)C(=O)N[C@@H](C[C@H]1CCNC1=O)C(=O)C(O)S(=O)(=O)O (stereo partly specified) | – | > 100 | – | – | – | – |
| CC(C)C[C@H](NC(=O)OC1CC2(CCN(C(=O)OC(C)(C)C)CC2)C1)C(=O)N[C@H](C=O)C[C@H]1CCNC1=O | Active | > 100 | 1250 | 90 | 1200 | 360 |
| CC(C)C[C@H](NC(=O)OC1CC2(C1)CN(S(C)(=O)=O)C2)C(=O)N[C@H](C=O)C[C@H]1CCNC1=O | – | > 100 | – | – | 220 | 680 |

| Structure (SMILES) | Activity [1] | CC50 [2] [µM] | selectivity ratio [3] | EC50 [4] [nM] | IC50 [5] [nM] | IC50 [6] [nM] |
| --- | --- | --- | --- | --- | --- | --- |
| CC(C)C[C@H](NC(=O)OCC1CN(S(C)(=O)=O)C1)C(=O)N[C@H](C=O)C[C@H]1CCNC1=O | – | > 100 | – | – | 1400 | 4950 |
| CC(C)C[C@H](NC(=O)OC1CC2(CCN(S(C)(=O)=O)CC2)C1)C(=O)N[C@@H](C[C@H]1CCNC1=O)C(=O)C(O)S(=O)(=O)O (stereo partly specified) | – | > 100 | – | – | – | – |
| CC(C)C[C@H](NC(=O)OC1CC2(C1)CN(C(=O)OC(C)(C)C)C2)C(=O)N[C@H](C=O)C[C@H]1CCNC1=O | – | > 100 | – | – | 1500 | 3300 |
| CC(C)C[C@H](NC(=O)OCC1CN(C(=O)Cc2ccccc2)C1)C(=O)N[C@H](C=O)C[C@H]1CCNC1=O | – | > 100 | – | – | 280 | 830 |
| CC(C)C[C@H](NC(=O)OC1CC2(CCN(C(=O)Cc3ccccc3)CC2)C1)C(=O)N[C@H](C=O)C[C@H]1CCNC1=O | – | > 100 | – | – | 700 | 350 |
| CC(C)C[C@H](NC(=O)OC1CC2(C1)CN(S(C)(=O)=O)C2)C(=O)N[C@@H](C[C@H]1CCNC1=O)C(=O)C(O)S(=O)(=O)O (stereo partly specified) | – | > 100 | – | – | – | – |
| [2H]C([2H])(OC(=O)N[C@@H](CC(C)C)C(=O)N[C@H](C=O)C[C@H]1CCNC1=O)C1CN(C(=O)OC(C)(C)C)C1 | – | > 100 | – | – | 350 | 330 |
| CC(C)C[C@H](NC(=O)OC1CC2(CCN(C(=O)Cc3ccccc3)CC2)C1)C(=O)N[C@@H](C[C@H]1CCNC1=O)C(=O)C(O)S(=O)(=O)O (stereo partly specified) | – | > 100 | – | – | – | – |
| CC(C)C[C@H](NC(=O)OC1CC2(C1)CN(C(=O)Cc1ccccc1)C2)C(=O)N[C@@H](C[C@H]1CCNC1=O)C(=O)C(O)S(=O)(=O)O (stereo partly specified) | – | > 100 | – | – | – | – |
| CC(C)C[C@H](NC(=O)OC1CC2(C1)CN(C(=O)C(C)C)C2)C(=O)N[C@H](C=O)C[C@H]1CCNC1=O | – | > 100 | – | – | 350 | 1150 |
| CC(C)C[C@H](NC(=O)OC1CN(C(=O)OC(C)(C)C)C1)C(=O)N[C@H](C=O)C[C@H]1CCNC1=O | – | > 100 | – | – | 1650 | 2500 |
| CC(C)C[C@H](NC(=O)OC1CCC2(C1)CN(C(=O)OC(C)(C)C)C2)C(=O)N[C@@H](C[C@H]1CCNC1=O)C(=O)C(O)S(=O)(=O)O (stereo partly specified) | – | > 100 | – | – | – | – |
| CC(C)C[C@H](NC(=O)OCC1CN(C(=O)C2CC3CCC2C3)C1)C(=O)N[C@H](C=O)C[C@H]1CCNC1=O (stereo partly specified) | – | > 100 | – | – | 190 | 520 |
| CC(C)C[C@H](NC(=O)OCC1CN(C(=O)Cc2ccccc2)C1)C(=O)N[C@@H](C[C@H]1CCNC1=O)C(=O)C(O)S(=O)(=O)O (stereo partly specified) | – | > 100 | – | – | – | – |
| CC(C)C[C@H](NC(=O)OC1CN(C(=O)OC(C)(C)C)C1)C(=O)N[C@@H](C[C@H]1CCNC1=O)C(=O)C(O)S(=O)(=O)O (stereo partly specified) | – | > 100 | – | – | – | – |
| CC(C)C[C@H](NC(=O)OCC1CN(C(=O)C2CC3CCC2C3)C1)C(=O)N[C@@H](C[C@H]1CCNC1=O)C(=O)C(O)S(=O)(=O)O (stereo partly specified) | – | > 100 | – | – | – | – |
| CC(C)C[C@H](NC(=O)OC1CC2(CCN(S(C)(=O)=O)CC2)C1)C(=O)N[C@H](C=O)C[C@H]1CCNC1=O | – | > 100 | – | – | 370 | 240 |
| CC(C)C[C@H](NC(=O)OC1CC2(CCN(C(=O)OC(C)(C)C)C2)C1)C(=O)N[C@H](C=O)C[C@H]1CCNC1=O (stereo partly specified) | – | > 100 | – | – | 700 | – |
